# Screens deposited in PubChem BioAssay by The Scripps Research Institute Molecular Screening Center.
# TAAR1 antagonist: antagonists of human TAAR1; CHO RD-HGA16 TAAR1, Fluo-8 calcium fluorescence, antagonist; inhibition, % at 3 µM; actives 1.5% (n = 360,000);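 active = inhibition above a per-plate cutoff, the mean inhibition of test compounds on that plate plus 3 SD, cut at about 49% in these data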
# Target sequence (Q96RJ0 whole entry, looked up): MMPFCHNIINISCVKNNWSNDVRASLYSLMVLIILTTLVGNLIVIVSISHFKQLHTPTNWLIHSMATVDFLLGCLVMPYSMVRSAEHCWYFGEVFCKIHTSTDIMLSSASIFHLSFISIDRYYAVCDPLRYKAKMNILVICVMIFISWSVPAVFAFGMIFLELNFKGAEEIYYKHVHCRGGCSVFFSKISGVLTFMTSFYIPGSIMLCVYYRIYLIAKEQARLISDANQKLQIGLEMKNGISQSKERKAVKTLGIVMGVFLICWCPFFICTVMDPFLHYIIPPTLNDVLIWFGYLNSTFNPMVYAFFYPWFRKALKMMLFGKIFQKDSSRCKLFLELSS
#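 Test system: RD-HGA16 CHO cells with stable hTAAR1 and Gα16 / Probe or stimulus: EC80 β-phenethylamine stimulus / Times: seeding 17-24 h prior, 75-min 37 °C, 30-min RT dye loading / Detection: Fluo-8 calcium-sensitive fluorescence / Read-out basis: % inhibition scaled between DMSO and EC80 PEA controls / Repeats: singlicate, one well per test compound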
# HCV core dimer: blocks dimerization of HCV core protein; actives 0.33% (n = 300,000); TR-FRET GST/Flag-core106 dimerization, 1536-well; inhibition, % at 5 µM;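 active = inhibition above the mean of all tested compounds plus 3 SD, set per screening campaign, cut at about 45% in these data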
#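 System: GST/Flag-tagged HCV core106 proteins. Incubation: compound-protein-antibody incubation 4 h at 22.5 °C. Technique: HTRF with 340 nm excitation, 617/671 nm emission. Medium: KF-containing HEPES buffer, pH 7.45, DTT, CHAPS, BSA. Read-out: inhibition (%) from 671 over 617 nm ratio. Also added: Eu(K)-anti-GST 90 ng/mL plus XL665-anti-Flag 1 µg/mL.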
# TAAR1 ag: agonists of human TAAR1; CHO RD-HGA16 TAAR1, Fluo-8 calcium fluorescence; vehicle wells 0%, saturating PEA agonist 100%; actives 0.99% (n = 360,000); Q96RJ0; AID 624467; activation, % at 3 µM;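 active = activation above the mean activation of all test compounds in the run plus 3 SD, cut at about 38% in these data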
#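 System: CHO RD-HGA16 cells carrying human TAAR1 plus Gα16; Incubation: 17-24 h seeding, 75 min 37 °C dye, 30 min RT; Measured by: Fluo-8 fluorescence, 5 s baseline then 140 s kinetic read; Control set: DMSO and PEA EC100; Replication: single well for each compound.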
# NS3 helicase inh: HCV NS3 helicase inhibition. actives 0.56% (n = 290,000). inhibition, % at 10.9 µM. NS3 helicase DNA unwinding, Cy5 molecular beacon fluorescence;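 active = inhibition above the mean of all tested compounds plus 3 SD, set per campaign, cut at about 35% in these data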
#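 Material: hepatitis C virus NS3 helicase domain fragment enzyme; measured by: Cy5 fluorescence, 0 and 60 min reads; control set: DMSO and thioflavine S; incubation: 60 min unwinding reaction at 25 °C after ATP addition; read-out basis: % inhibition from 60/0 min fluorescence ratio, DMSO 0%, thioflavine S 100%; repeats: singlicate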
# rCAG binder: r(CAG) repeat RNA binding; TO-PRO-1 dye displacement fluorescence; inhibition, % at 3 µM; actives 1.3% (n = 370,000); AID 651821;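 active = inhibition above the plate cutoff, the mean of all test compounds on that plate plus 3 SD, cut at about 35% in these data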;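 also: higher means more dye released from RNA so lower well fluorescence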
# rCAG bind conf: r(CAG) RNA repeat binding, confirmation; shares compounds with rCAG binder; TO-PRO-1 dye displacement fluorescence; inhibition, % at 3 µM; actives 70% (n = 4,300); AID 652065;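 active = inhibition above a per-plate cutoff, the mean inhibition of sample wells plus 3 SD, cut at about 35% in these data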;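 also: loss of TO-PRO-1 fluorescence as compound displaces dye from 1x1 AA loop RNA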
# dCAG dye counter: disrupts DNA CAG TO-PRO-1 complex, flagging rCAG hits | shares compounds with rCAG binder | d(CAG) DNA oligo TO-PRO-1 dye displacement, fluorescence | inhibition, % at 3 µM | actives 94% (n = 4,300);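 active = inhibition above its plate's cutoff, the mean test-well inhibition plus 3 SD, cut at about 4.8% in these data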;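 also: hits displace the dye from DNA and so lower well fluorescence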
# dCAG dye DR: disrupts DNA CAG TO-PRO-1 complex in dose response. IC50, µM. AID 686960. DNA CAG/GTC duplex TO-PRO-1 dye displacement fluorescence. shares compounds with rCAG binder. actives 20% (n = 250); in the data active = IC50 below about 10 µM
# Numbers stand for hits; - = inactive; . = not tested or not shown. This is a sample that favours compounds with a hit; in the whole collection about 3.7% have one here.
SMILES,TAAR1 antagonist,HCV core dimer,TAAR1 ag,NS3 helicase inh,rCAG binder,rCAG bind conf,dCAG dye counter,others
O=C(NCCN1C(=O)S/C(=C/c2cccnc2)C1=O)c1cccs1,-,.,-,.,-,.,.,
N#Cc1c(SCC(=O)Nc2nccs2)sc2c(O)cc(=O)[nH]c12,-,-,-,-,71.2,51.7,23.7,
Cc1ccc(S(=O)(=O)c2c(N)n(NC(=O)c3ccccc3C)c3nc4ccccc4nc23)cc1,-,-,-,-,36,36,13,
CCCCCCCCN1[C@@H](CC(=O)O)c2cc(C(F)(F)F)ccc2S1(=O)=O,-,-,-,.,40.0,-,-,
CCC(C)CNC(=O)c1cn(C(C)c2ccccc2)nn1 (stereo not drawn),.,.,.,.,-,.,.,
O=C(COC(=O)Cc1ccc(Cl)cc1)Nc1ccccc1-c1ccccc1,-,-,-,-,-,.,.,
Cc1ccnc(OC(C(=O)O)C(OCc2ccccc2)(c2ccccc2)c2ccc(C(F)(F)F)cc2)n1 (stereo not drawn),-,-,-,-,49.8,49.3,13.8,dCAG dye DR=-
Cc1nn(-c2ccccc2)c2c1C(c1ccc(O)c(O)c1)N1C(=N2)C(Nc2ccccc2)=Nc2ccccc21 (stereo not drawn),-,-,-,-,-,.,.,
Cc1ccc(S(=O)(=O)/N=C2\C=C(NS(=O)(=O)c3ccccc3)C(=O)c3ccccc32)cc1,-,.,-,.,39.5,83.6,51.2,
COC(=O)CCSc1cc(NCCOC(C)=O)c([N+](=O)[O-])c2nonc12,-,-,-,-,-,.,.,
CN(c1ccccc1)c1nc(-n2ccnc2)nc(-n2ccnc2)n1,-,-,-,-,-,.,.,
CC(C)C(=O)Oc1ccc(CO)cc1[C@H](CCN(C(C)C)C(C)C)c1ccccc1,.,.,.,.,-,.,.,
Cc1ccc([C@@H]2CC=C(C(=O)O)[C@H](c3ccc(Cl)cc3)N2S(=O)(=O)c2ccc(C)cc2)cc1,-,-,-,.,84,78,45,
CCc1nnc(NS(=O)(=O)c2ccc(N/C=C\C(=O)c3cccc(OC)c3)cc2)s1,-,-,-,-,49,63,28,
Cc1c(C(C)c2ccccc2O)c2ccccc2n1C (stereo not drawn),.,.,.,.,-,.,.,
O=C(CSc1nnc(-c2cccnc2)n1C1CCCCC1)NC1CCCCCC1,.,.,.,.,-,.,.,
COc1cccc(NC(=O)Nc2nnc(CC(=O)Nc3ccccc3)s2)c1,-,-,-,-,43,-,21,
COC(=O)c1cc(NS(=O)(=O)c2ccc(N3CCC(C)CC3)c([N+](=O)[O-])c2)cc(C(=O)OC)c1,-,-,-,-,55,60,19,
C=CCSc1nsc(NC(=O)Nc2ccc(F)cc2)n1,-,-,-,-,69,-,20,
CN(C)S(=O)(=O)c1cc(C(=O)O)c(NC2CCCCC2)cc1Cl,-,-,-,-,45,-,6.2,
ClC(=C\c1ccccc1)/C=N/N1CCN(c2ccccn2)CC1,-,-,-,-,-,.,.,
O=C1CSc2ccc(C(=O)N3CCCC(C(=O)N4CCCCC4)C3)cc2N1 (stereo not drawn),.,.,.,.,-,.,.,
Cc1cccc(NC(=O)c2cccc(S(=O)(=O)Nc3ccccc3C(=O)O)c2)c1,-,-,-,-,52.0,-,7.5,
Cc1ccc(S(=O)(=O)N2[C@@H](c3ccc(F)cc3)C(C(=O)O)=CC[C@H]2c2ccc(Cl)cc2)cc1,-,-,-,.,78,69,31,
Cc1cccc(NC(=O)Nc2ccccc2C(=O)N2CCCC2)c1,.,.,.,.,-,.,.,
